Source: publication PMC8103808 (Journal of medicinal chemistry, 2020)

Experiments:
U−87 MG cells = assay: MTT growth inhibition assay in U-87 MG cells; format: cell-based; settings: Homo sapiens, read-out: MTT (% inhibition at 30 μM)
How it was run: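 Cells were grown at 37 °C, 5% CO₂ in 10% FBS medium: DMEM for U-87 MG, RPMI-1640 for A-172. Duplicate wells of 3000–5000 cells were attached overnight, then exposed to 30 μM test compound for 72 h. MTT (3 mg/mL) was added for 4 h at 37 °C and formazan dissolved in DMSO before reading A570. Inhibition (%) = [1−(At−Ab)/(Ac−Ab)]×100.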

PDIA1 [1] = molecular target: T1, PDIA1 (Homo sapiens, UniProt P07237); assay: PDI reductase assay; format: biochemical
T1 sequence (P07237 18-508): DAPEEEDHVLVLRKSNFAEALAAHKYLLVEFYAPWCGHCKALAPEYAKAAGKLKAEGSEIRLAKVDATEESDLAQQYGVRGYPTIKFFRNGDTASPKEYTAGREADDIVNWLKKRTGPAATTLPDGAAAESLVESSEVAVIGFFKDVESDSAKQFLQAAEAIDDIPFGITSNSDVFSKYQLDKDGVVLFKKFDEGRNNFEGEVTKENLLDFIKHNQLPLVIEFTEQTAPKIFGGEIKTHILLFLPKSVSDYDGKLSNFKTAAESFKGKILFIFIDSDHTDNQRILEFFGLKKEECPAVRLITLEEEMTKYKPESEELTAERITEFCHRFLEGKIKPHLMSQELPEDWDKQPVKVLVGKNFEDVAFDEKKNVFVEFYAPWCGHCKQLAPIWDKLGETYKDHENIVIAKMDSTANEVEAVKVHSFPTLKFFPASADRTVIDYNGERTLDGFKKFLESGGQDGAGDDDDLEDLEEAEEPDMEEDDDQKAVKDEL

PDIA1 [2] = molecular target: T1, PDIA1; assay: Glutathione competition in PDI reductase assay; format: biochemical; settings: 5 mM GSH

| PDI inhibition in the PDI reductase assay (in words) (PDIA1 [1]) | PDI inhibition in the presence of competing glutathione (PDIA1 [2]) | Compound | inhibition at 30 µM (U−87 MG cells) [%] |
| --- | --- | --- | --- |
| – | – | CC(=O)c1cc2ccc(C(c3ccc(F)cc3)N3CCCCC3)c(O)c2o1 (centres unmarked) [5m, 1-(6-((4-Fluorophenyl)(piperidin-1-yl)methyl)-7-hydroxybenzofuran-2-yl)ethanone] | 0 |
| lost activity | – | CN(C)c1cccc(C(c2ccc(F)cc2)N2CCCCC2)c1O (centres unmarked) [5l, 2-(Dimethylamino)-6-((4-fluorophenyl)(piperidin-1-yl)methyl)phenol] | 0 |
| – | – | Oc1ccc2ccncc2c1C(c1ccc(F)cc1)N1CCCCC1 (centres unmarked) [7d, 8-((4-Fluorophenyl)(piperidin-1-yl)methyl)isoquinolin-7-ol] | 0 |
| abolished its PDI inhibition | – | Oc1cc2c(cc1C(c1ccccc1)C1CCCCC1)OCO2 (centres unmarked) [compound 13, 6-(Cyclohexyl(phenyl)methyl)benzo[d][1,3]dioxol-5-ol] | – |
| – | – | Oc1ccc2nccnc2c1C(c1ccc(F)cc1)N1CCCCC1 (centres unmarked) [7c, 5-((4-Fluorophenyl)(piperidin-1-yl)methyl)quinoxalin-6-ol] | 0 |
| – | – | Oc1c(C(c2ccc3c(c2)CCC3)N2CCCCC2)ccc2ccoc12 (centres unmarked) [5o, 6-((2,3-Dihydro-1H-inden-5-yl)(piperidin-1-yl)methyl)benzofuran-7-ol] | 5 |
| – | – | Oc1c(C(c2ccc(C(F)(F)F)cc2)N2CCCCC2)ccc2ccoc12 (centres unmarked) [5r, 6-(Piperidin-1-yl(4-(trifluoromethyl)phenyl)methyl)benzofuran-7-ol] | 5 |
| – | – | COc1cccc(C(c2cc3c(cc2O)OC(F)(F)O3)N2CCOCC2)c1OC (centres unmarked) [6e, 6-((2,3-Dimethoxyphenyl)(morpholino)methyl)-2,2-difluorobenzo[d][1,3]dioxol-5-ol] | 40 |
| – | – | Oc1ccc2[nH]ncc2c1C(c1ccc(-c2cncnc2)cc1)N1CCCCC1 (centres unmarked) [7l, 4-(Piperidin-1-yl(4-(pyrimidin-5-yl)phenyl)methyl)-1H-indazol-5-ol] | 0 |
| – | – | O=[N+]([O-])c1ccc(C(c2c(O)ccc3[nH]ncc23)N2CCCCC2)cc1 (centres unmarked) [7i, 4-((4-Nitrophenyl)(piperidin-1-yl)methyl)-1H-indazol-5-ol] | 0 |
| – | – | Oc1c(C(c2ccc3c(c2)OC(F)(F)O3)N2CCCCC2)ccc2ccoc12 (centres unmarked) [5q, 6-((2,2-Difluorobenzo[d][1,3]dioxol-5-yl)(piperidin-1-yl)methyl)benzofuran-7-ol] | 9 |
| – | – | Oc1cc2c(cc1C(c1ccc(F)cc1)N1CCCCC1)OCCO2 (centres unmarked) [6c, 7-((4-Fluorophenyl)(piperidin-1-yl)methyl)-2,3-dihydrobenzo[b][1,4]dioxin-6-ol] | 1 |
| moderate loss of activity | – | Oc1cc2c(cc1C(c1ccc(F)cc1)N1CCCCC1)NCC2 (centres unmarked) [6d, 6-((4-Fluorophenyl)(piperidin-1-yl)methyl)indolin-5-ol] | 0 |
| – | – | Oc1ccc2cnccc2c1C(c1ccc(F)cc1)N1CCCCC1 (centres unmarked) [7e, 5-((4-Fluorophenyl)(piperidin-1-yl)methyl)isoquinolin-6-ol] | 0 |
| – | – | Oc1ccc2[nH]ccc2c1C(c1ccc(F)cc1)N1CCCCC1 (centres unmarked) [7f, 4-((4-Fluorophenyl)(piperidin-1-yl)methyl)-1H-indol-5-ol] | 0 |
| – | – | Oc1ccc2[nH]ncc2c1C(c1ccc(F)cc1)N1CCCCC1 (centres unmarked) [7g, 4-((4-Fluorophenyl)(piperidin-1-yl)methyl)-1H-indazol-5-ol] | 87 |
| – | – | Oc1c(C(c2ccc(F)cc2)N2CCCCC2)ccc2c1OCCO2 (centres unmarked) [5h, 6-((4-Fluorophenyl)(piperidin-1-yl)methyl)-2,3-dihydrobenzo[b][1,4]dioxin-5-ol] | 0 |
| – | remained active | N#Cc1cccc(/C=C/C(=O)c2ccc(O)cc2)c1 [BAP2, reference compound] | – |

| PDI inhibition in the PDI reductase assay (in words) (PDIA1 [1]) | PDI inhibition in the presence of competing glutathione (PDIA1 [2]) | Compound | inhibition at 30 µM (U−87 MG cells) [%] |
| --- | --- | --- | --- |
| submicromolar IC50 values | – | COc1cccc(C(c2ccc3cccnc3c2O)N2CCOCC2)c1OC (centres unmarked) [5a, 7-((2,3-Dimethoxyphenyl)(morpholino)methyl)quinolin-8-ol] | – |
| – | – | Oc1c(C(c2ccc(F)cc2)N2CCCCC2)ccc2cnccc12 (centres unmarked) [5j, 6-((4-Fluorophenyl)(piperidin-1-yl)methyl)isoquinolin-5-ol] | 0 |
| submicromolar IC50 values | – | Oc1c(C(c2ccc(F)cc2)N2CCCCC2)ccc2cccnc12 (centres unmarked) [5b, 7-((4-Fluorophenyl)(piperidin-1-yl)methyl)quinolin-8-ol] | – |
| – | – | Oc1cc(F)ccc1C(c1ccc2ccoc2c1O)N1CCCCC1 (centres unmarked) [5n, 6-((4-Fluoro-2-hydroxyphenyl)(piperidin-1-yl)methyl)benzofuran-7-ol] | 0 |
| – | – | Oc1c(C(c2ccc(F)cc2)N2CCCCC2)ccc2c1OCO2 (centres unmarked) [5i, 5-((4-Fluorophenyl)(piperidin-1-yl)methyl)benzo[d][1,3]dioxol-4-ol] | 0 |
| – | – | Oc1ccc2[nH]ncc2c1C(c1ccc(-c2nccs2)cc1)N1CCCCC1 (centres unmarked) [7j, 4-(Piperidin-1-yl(4-(thiazol-2-yl)phenyl)methyl)-1H-indazol-5-ol] | 0 |
| – | – | Oc1ccc2[nH]ncc2c1C(c1ccc(-n2cccc2)cc1)N1CCCCC1 (centres unmarked) [7k, 4-((4-(1H-Pyrrol-1-yl)phenyl)(piperidin-1-yl)methyl)-1H-indazol-5-ol] | 0 |
| – | – | Oc1c(C(c2ccc(F)cc2)N2CCCCC2)ccc2scnc12 (centres unmarked) [5f, 5-((4-Fluorophenyl)(piperidin-1-yl)methyl)benzo[d]thiazol-4-ol] | 0 |
| – | – | Oc1c(C(c2ccc(F)cc2)N2CCCCC2)ccc2cncnc12 (centres unmarked) [5c, 7-((4-Fluorophenyl)(piperidin-1-yl)methyl)quinazolin-8-ol] | 32 |
| – | – | Oc1c(C(c2ccc(F)cc2)N2CCCCC2)ccc2ccoc12 (centres unmarked) [5g, 6-((4-Fluorophenyl)(piperidin-1-yl)methyl)benzofuran-7-ol] | 0 |
| – | – | Oc1ccc2[nH]ncc2c1C(c1ccc(C(F)(F)F)cc1)N1CCCCC1 (centres unmarked) [7h, 4-(Piperidin-1-yl(4-(trifluoromethyl)phenyl)methyl)-1H-indazol-5-ol] | 0 |
| completely lost activity | – | Oc1cc2c(cc1C(c1ccc(F)cc1)N1CCCCC1)CCCC2 (centres unmarked) [6g, 3-((4-Fluorophenyl)(piperidin-1-yl)methyl)-5,6,7,8-tetrahydronaphthalen-2-ol] | 0 |
| – | – | Oc1ccc2ncccc2c1C(c1ccc(F)cc1)N1CCCCC1 (centres unmarked) [7a, 5-((4-Fluorophenyl)(piperidin-1-yl)methyl)quinolin-6-ol] | 10 |
| – | – | Oc1c(C(c2ccc(F)cc2)N2CCCCC2)ccc2nccnc12 (centres unmarked) [5e, 6-((4-Fluorophenyl)(piperidin-1-yl)methyl)quinoxalin-5-ol] | 0 |
| complete loss of the potency | – | Oc1c(C(c2ccc(F)cc2)N2CCCCC2)ccc2c1CCC2 (centres unmarked) [5k, 5-((4-Fluorophenyl)(piperidin-1-yl)methyl)-2,3-dihydro-1H-inden-4-ol] | – |
| lost activity | – | COc1c(C(c2ccc(F)cc2)N2CCCCC2)ccc2ccoc12 (centres unmarked) [compound 8, 1-((4-Fluorophenyl)(7-methoxybenzofuran-6-yl)methyl)piperidine] | – |
| – | – | Oc1ccc2scnc2c1C(c1ccc(F)cc1)N1CCCCC1 (centres unmarked) [7b, 4-((4-Fluorophenyl)(piperidin-1-yl)methyl)benzo[d]thiazol-5-ol] | 1 |
